Measured values of several laboratories.
Protocols differ between the studies behind these lines.
Effect on: enzyme activity
Action: inhibitor
ABL1: Tyrosine-protein kinase ABL1 (ABL1, Homo sapiens, UniProt P00519)
ABL1 T315I: Tyrosine-protein kinase ABL1 (ABL1, Homo sapiens, UniProt P00519, T315I)
ABL1 Y253F: Tyrosine-protein kinase ABL1 (ABL1, Homo sapiens, UniProt P00519, Y253F)

With `CS(=O)(=O)Nc1cccc(-c2csc(NC(=O)CSc3nc4nccnc4c(=O)n3CCc3ccccc3)n2)c1` the inhibition was 2% (ABL1; 10 µM).
For `CNc1cccc2cc(C(=O)Nc3ccc(C(=O)O)cc3)c(=O)[nH]c12`, the inhibition was 1.8% (ABL1; 10 µM).
For `O=C(CSc1nc2nccnc2c(=O)n1CCc1ccccc1)Nc1nccs1`, the inhibition was 2% (ABL1 T315I; 10 µM).
`CNC(=O)c1cc2c(Oc3ccc(NC(=O)C4(C(=O)Nc5ccc(F)cc5)CC4)cc3)ccnc2cc1OC` has an inhibition of 78% (ABL1 Y253F; radiometric; 1 µM).
The inhibition of `CN(C)C1CCN(CC#Cc2nn(C3CCCC3)c3nc(NCc4ccccc4)ncc23)C1` (stereo not drawn) is reported as 31% (ABL1; FRET; 10 µM).
For `COc1cc2ncnc(Nc3ccc(Oc4ccccc4)c(C)c3C)c2cc1OC`, the inhibition was 2% (ABL1 Y253F; 1 µM).
`COc1cc(-c2cc(-c3ccc(N4CCNCC4)cc3)cnc2N)cc(OC)c1OC` gave an inhibition of 96% (Tyrosine-protein kinase ABL1 (ABL1, Homo sapiens, UniProt P00519, Q252H); 1 µM).
`COc1cc2ncnc(Nc3ccc(Oc4ccccc4)cc3C)c2cc1OC` gave an inhibition of 5% (ABL1 T315I; 1 µM).
`CC/C(=N\NC(=O)NCc1cccc(O)c1)c1ccc(O)c(C)c1O` has an inhibition of -1.5% (ABL1 T315I; 0.1 µM).
